The list is not random: actives were taken first. Their share in the collection is about 4.5%.
TAAR1 ag – agonists of human TAAR1; Q96RJ0; CHO RD-HGA16 TAAR1, Fluo-8 calcium fluorescence; vehicle wells 0%, saturating PEA agonist 100%; activation, % at 3 µM; actives 0.99% (n = 360,000); AID 624467;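 active means activation above the mean activation of all test compounds in the run plus 3 SD, cut at about 38% in these data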
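Repeats: no replicates (n 1) | Material: CHO-derived RD-HGA16 cells with stable Gα16 and human TAAR1 | Technique: Kinetic Fluo-8 calcium fluorescence | Schedule: 17-24 h seeding, 75 min 37 °C dye, 30 min RT | Evaluation: % activation from peak over basal fluorescence ratio, DMSO-to-PEA scaled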
TAAR1 antag – human TAAR1 antagonism; Q96RJ0; CHO RD-HGA16 TAAR1, Fluo-8 calcium fluorescence, antagonist; inhibition, % at 3 µM; actives 1.5% (n = 360,000); AID 624466;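 active means inhibition above a per-plate cutoff, the mean inhibition of test compounds on that plate plus 3 SD, cut at about 49% in these data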
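Test system: RD-HGA16 CHO cells with stable hTAAR1 and Gα16 / Probe or stimulus: EC80 β-phenethylamine stimulus / Times: seeding 17-24 h prior, 75-min 37 °C, 30-min RT dye loading / Detection: Fluo-8 calcium-sensitive fluorescence / Read-out basis: % inhibition scaled between DMSO and EC80 PEA controls / Repeats: singlicate, one well per test compound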
OX1R antag-1 – blocks the human orexin 1 receptor; O43613; OX1R-expressing cells, FRET antagonist read-out; inhibition, % at 6.6 µM; actives 1.8% (n = 330,000); in the data active means inhibition mostly above about 38%, no sharp cut-off; inactive means mostly below about 40%
Target sequence (O43613 whole entry, looked up): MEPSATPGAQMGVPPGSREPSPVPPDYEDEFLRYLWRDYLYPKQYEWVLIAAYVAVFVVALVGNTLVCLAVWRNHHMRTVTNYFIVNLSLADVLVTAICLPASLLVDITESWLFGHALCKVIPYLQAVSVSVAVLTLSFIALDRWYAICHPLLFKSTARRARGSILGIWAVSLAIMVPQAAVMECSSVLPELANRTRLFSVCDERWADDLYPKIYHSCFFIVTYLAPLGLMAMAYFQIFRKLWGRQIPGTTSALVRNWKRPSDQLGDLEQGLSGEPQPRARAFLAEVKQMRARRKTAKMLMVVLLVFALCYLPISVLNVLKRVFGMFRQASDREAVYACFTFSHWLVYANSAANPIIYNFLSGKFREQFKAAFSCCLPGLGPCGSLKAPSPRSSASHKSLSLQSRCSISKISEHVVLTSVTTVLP
CHO parental Ca – counter-screen: ATP calcium response change in parental CHO cells | parental CHO-K1, ATP-induced calcium, Fluo-8 fluorescence | actives 0.63% (n = 330,000) | inhibition, % at 5.6 µM | AID 463079;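 active means inhibition above that plate's mean sample inhibition plus 3 SD, cut at about 26% in these data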
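Assay system: parental CHO cells; Read-out basis: percent inhibition of ATP-evoked calcium rise, normalized to controls; Benchmarks: ATP and no-ATP DMSO wells; Compound dosing: single nominal dose of 5.6 µM per compound; Signal: Fluo-8 calcium dye fluorescence; Also added: ATP as calcium-mobilizing challenge; Repeats: singlicate.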
OX1R antag-2 – human HCRTR1 antagonism. actives 0.43% (n = 330,000). CHO/OX1R cells, Fluo-8 calcium fluorescence, orexin A. inhibition, % at 5 µM. O43613;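 active means inhibition above its plate's threshold, mean inhibition of all tested compounds on the plate plus 3 SD, cut at about 37% in these data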
GPR7 antag – blocks human GPR7 receptor signaling; P48145; GPR7-expressing cells, fluorescence antagonist assay; inhibition, % at 4.4 µM; actives 1.1% (n = 290,000); in the data active means inhibition above about 16%, passing the limit was not always enough;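 further: cells stimulated with the agonist NPW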
Target sequence (P48145 whole entry, looked up): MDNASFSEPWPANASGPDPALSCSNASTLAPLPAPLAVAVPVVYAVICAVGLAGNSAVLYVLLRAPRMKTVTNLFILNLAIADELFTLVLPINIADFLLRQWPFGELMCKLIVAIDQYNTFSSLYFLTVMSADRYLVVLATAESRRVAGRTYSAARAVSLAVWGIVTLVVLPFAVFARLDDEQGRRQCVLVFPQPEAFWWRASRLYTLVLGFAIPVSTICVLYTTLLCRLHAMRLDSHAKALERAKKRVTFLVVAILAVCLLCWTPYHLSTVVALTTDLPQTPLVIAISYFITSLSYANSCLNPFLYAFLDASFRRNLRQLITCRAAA
OX1R Fluo8 conf – confirmation of human orexin 1 receptor antagonists. AID 492963. inhibition, % at 5 µM. CHO/OX1R cells, orexin A calcium Fluo-8 fluorescence. shares compounds with OX1R antag-2. actives 38% (n = 1,100); in the data active means inhibition above about 29%
CHO Ca counter – counter-screen: parental CHO calcium response change, triplicate; shares compounds with OX1R antag-2; parental CHO-K1, ATP-induced calcium, Fluo-8 fluorescence; inhibition, % at 5.6 µM; actives 9.3% (n = 1,100);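 active means inhibition above a per-plate limit, the mean inhibition of that plate's test compounds plus 3 SD, cut at about 25% in these data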
A number is an active result.

How did Cc1nc2c(-c3ccc(Cl)cc3)cnn2c2c1CCC2 do in these assays?
TAAR1 ag: inactive; TAAR1 antag: inactive; OX1R antag-1: inactive; CHO parental Ca: inactive; OX1R antag-2: 40; GPR7 antag: inactive; OX1R Fluo8 conf: 34; CHO Ca counter: inactive

How did Cc1ccc(S(=O)(=O)c2ccc(C)cc2)cc1 do in these assays?
TAAR1 ag: inactive; TAAR1 antag: inactive; OX1R antag-1: inactive; CHO parental Ca: inactive; OX1R antag-2: inactive; GPR7 antag: inactive

How did O=C(NCc1ccco1)c1ccc(C(=O)NCc2ccco2)cc1 do in these assays?
TAAR1 ag: inactive; TAAR1 antag: inactive

What do the screens show for `COc1ccc(N2CCN(C3CCCN(C(=O)CN4CCCC4=O)C3)CC2)cc1` (stereo unspecified)?
TAAR1 ag: inactive; TAAR1 antag: inactive; OX1R antag-1: inactive; CHO parental Ca: inactive; OX1R antag-2: inactive; GPR7 antag: inactive

What do the screens show for `CCC(NC(=O)c1cc(COc2cc(C)c(Cl)c(C)c2)on1)c1ccncc1` (stereo unspecified)?
TAAR1 ag: 43; TAAR1 antag: inactive; OX1R antag-1: inactive; CHO parental Ca: inactive; OX1R antag-2: 42; GPR7 antag: inactive; OX1R Fluo8 conf: inactive; CHO Ca counter: inactive

How did CCc1ccc(NS(=O)(=O)c2ccc3[nH]cc(C(=O)N4CCc5ccccc54)c(=O)c3c2)cc1 do in these assays?
TAAR1 ag: inactive; TAAR1 antag: inactive; OX1R antag-1: inactive; CHO parental Ca: inactive; OX1R antag-2: inactive; GPR7 antag: inactive; OX1R Fluo8 conf: 31.8; CHO Ca counter: inactive

How did COc1ccc(C(CC(=O)Nc2ccc(C)cn2)N2Cc3ccccc3C2=O)cc1 (stereo unspecified) do in these assays?
TAAR1 ag: inactive; TAAR1 antag: inactive; OX1R antag-1: inactive; CHO parental Ca: inactive; OX1R antag-2: inactive; GPR7 antag: inactive

How did O=C(CC1CCCC1)N[C@H](C(=O)N1CCC[C@H]1C(=O)NC1CCCC1)c1ccccc1 do in these assays?
TAAR1 ag: inactive; TAAR1 antag: inactive

Results for CN(C)CCCNc1cc(C(C)(C)C)nc2c(-c3ccc(Cl)cc3)cnn12 ?
TAAR1 ag: inactive; TAAR1 antag: inactive; OX1R antag-1: inactive; CHO parental Ca: inactive; OX1R antag-2: inactive; GPR7 antag: inactive; OX1R Fluo8 conf: inactive; CHO Ca counter: inactive

Results for Cc1ccc(Nc2nc3ccccc3nc2Nc2c(C)n(C)n(-c3ccccc3)c2=O)cc1 ?
TAAR1 ag: inactive; TAAR1 antag: inactive; OX1R antag-1: inactive; CHO parental Ca: inactive; OX1R antag-2: 56.6; GPR7 antag: inactive; OX1R Fluo8 conf: inactive; CHO Ca counter: inactive

How did COc1ccc(CNC(=O)c2nn(-c3ccccc3)cc2OC)cc1 do in these assays?
TAAR1 ag: inactive; TAAR1 antag: inactive; OX1R antag-1: inactive; CHO parental Ca: inactive; OX1R antag-2: inactive; GPR7 antag: inactive

How did O=C(CSc1nnc(Cc2cccs2)n1Cc1ccco1)Nc1cc(Cl)cc(Cl)c1 do in these assays?
TAAR1 ag: inactive; TAAR1 antag: inactive; OX1R antag-1: inactive; CHO parental Ca: inactive; OX1R antag-2: inactive; GPR7 antag: inactive

How did C=CCn1c(SCC(=O)Nc2sccc2C(N)=O)nc2sc(C)c(C)c2c1=O do in these assays?
TAAR1 ag: inactive; TAAR1 antag: inactive; OX1R antag-1: inactive; CHO parental Ca: inactive; OX1R antag-2: inactive; GPR7 antag: inactive; OX1R Fluo8 conf: inactive; CHO Ca counter: inactive

Results for N#Cc1c(NC(=O)CSc2nc(N)cc(=O)[nH]2)sc2c1CCCC2 ?
TAAR1 ag: inactive; TAAR1 antag: inactive; OX1R antag-1: inactive; CHO parental Ca: inactive; OX1R antag-2: inactive; GPR7 antag: inactive; OX1R Fluo8 conf: inactive; CHO Ca counter: inactive

What do the screens show for `CCCCNc1ccc(C(F)(F)F)cc1S(=O)(=O)NCCc1ccc(F)cc1`?
TAAR1 ag: inactive; TAAR1 antag: 50; OX1R antag-1: inactive; CHO parental Ca: inactive; OX1R antag-2: inactive; OX1R Fluo8 conf: inactive; CHO Ca counter: inactive

What do the screens show for `CCOc1cc2c(cc1/C=C/c1noc(C)c1[N+](=O)[O-])OC(C)C2` (stereo unspecified)?
TAAR1 ag: inactive; TAAR1 antag: inactive; OX1R antag-1: inactive; CHO parental Ca: inactive; OX1R antag-2: inactive; GPR7 antag: inactive; OX1R Fluo8 conf: 50.9; CHO Ca counter: 44.0

Results for O=S(=O)(NCC(c1ccc2c(c1)OCO2)N1CCOCC1)c1ccccc1 (stereo unspecified) ?
TAAR1 ag: inactive; TAAR1 antag: inactive; OX1R antag-1: inactive; CHO parental Ca: inactive; OX1R antag-2: inactive

How did O=C(COCCOCC(=O)N(c1ccccn1)C1CCCCC1)N(c1ccccn1)C1CCCCC1 do in these assays?
TAAR1 ag: inactive; TAAR1 antag: inactive; OX1R antag-1: inactive; CHO parental Ca: inactive; OX1R antag-2: inactive; GPR7 antag: inactive

Results for CC(C)(C)S(=O)N1C[C@@H]2CC(=O)C(c3ccccc3)=C2[C@H]1CCO (stereo partly specified) ?
TAAR1 ag: inactive; TAAR1 antag: inactive

How did CS(=O)(=O)c1ccc2nc(NC(=O)Nc3ccc(Cl)cc3)sc2c1 do in these assays?
TAAR1 ag: inactive; TAAR1 antag: inactive; OX1R antag-1: inactive; CHO parental Ca: inactive; OX1R antag-2: inactive; GPR7 antag: inactive

How did O=C(OCc1ccc(COC(=O)c2cccnc2Cl)cc1)c1cccnc1Cl do in these assays?
TAAR1 ag: inactive; TAAR1 antag: inactive; OX1R antag-1: inactive; CHO parental Ca: inactive; OX1R antag-2: 58.3; GPR7 antag: inactive; OX1R Fluo8 conf: 30.5; CHO Ca counter: 35.6

What do the screens show for `CCN(c1ccccc1)S(=O)(=O)c1cc(C(=O)Nc2ccc(F)c(F)c2)ccc1F`?
TAAR1 ag: inactive; TAAR1 antag: 56.5; OX1R antag-1: inactive; CHO parental Ca: inactive; OX1R antag-2: inactive; GPR7 antag: inactive; OX1R Fluo8 conf: 37.6; CHO Ca counter: inactive

Results for Cc1noc(/C=C/c2ccc(-c3ccccc3Cl)o2)c1[N+](=O)[O-] ?
OX1R antag-1: inactive; CHO parental Ca: inactive; OX1R antag-2: inactive; GPR7 antag: inactive; OX1R Fluo8 conf: 74; CHO Ca counter: 43

How did CC(C)(C)c1ccc(/C=N/NC(=O)c2ccccn2)cc1 do in these assays?
TAAR1 ag: inactive; TAAR1 antag: inactive; OX1R antag-1: inactive; CHO parental Ca: inactive; OX1R antag-2: inactive; GPR7 antag: inactive
